Only some compounds are listed: those with a hit (about 2.9% of all), similar ones and a draw of the others.
C2C12 statin: suppressors of simvastatin-induced myotoxicity in C2C12 myotubes. ATP luminescence, 48 h; scaled: DMSO 0, geranylgeraniol control 100. rescue of ATP level, % at 7.49 µM. hit rate 0.78% among 330,000. AID 602340;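 active = mean ATP rescue above about 67%, or every replicate alone reaching that limit, limit read from the data, passing the limit was not always enough; inconclusive = no clear call, values can overlap the other calls; inactive = mean under the limit and some replicate under it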;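 note: myotubes were challenged with 10 µM simvastatin during compound exposure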
S100A4 inh HTS: S100A4-myosin IIA interaction inhibition; inhibition, % at 10.7 µM; S100A4/TAMRA-MyoIIA peptide fluorescence polarization; hit rate 0.14% among 360,000;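 active = mean inhibition of at least 70% across replicates, with every replicate also reaching that level; inconclusive = mean inhibition reaches 70% but some replicates fall short; inactive = mean inhibition below 70%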
Target sequence (P26447 whole entry, looked up): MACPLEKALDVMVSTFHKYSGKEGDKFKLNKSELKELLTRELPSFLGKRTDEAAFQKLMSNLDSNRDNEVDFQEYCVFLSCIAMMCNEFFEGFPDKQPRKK
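System – human S100A4 monomer protein, biochemical binding assay · Buffer or medium – Calcium-containing HEPES buffer, pH 7.2 · Timing – 5 min between mix addition and reading · Also added – TAMRA-labelled myosin IIA heavy-chain peptide probe, 5 nM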
PGC1a acetyl inh: lowers PGC1a acetylation signal in U2OS cells. inhibition, % at 15.6 µM. AID 651687. hit rate 0.17% among 350,000. AlphaScreen anti-acetyl-lysine; with virally co-expressed GCN5 acetyltransferase;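 active = every replicate shows inhibition of at least 40%; inconclusive = mean inhibition at least 40% but some replicate below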;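 note: 0% = neutral control wells and 100% = positive control wells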
SIRT5 block: inhibitors of human sirtuin-5 desuccinylase; Purified SirT5, succinyl-peptide AMC, trypsin-coupled fluorescence; inhibition, % at 15 µM; hit rate 1.1% among 330,000; in the data active = inhibition above about 15%; inconclusive = no clear call, values can overlap the other calls
Target sequence (Q9NXA8 whole entry, looked up): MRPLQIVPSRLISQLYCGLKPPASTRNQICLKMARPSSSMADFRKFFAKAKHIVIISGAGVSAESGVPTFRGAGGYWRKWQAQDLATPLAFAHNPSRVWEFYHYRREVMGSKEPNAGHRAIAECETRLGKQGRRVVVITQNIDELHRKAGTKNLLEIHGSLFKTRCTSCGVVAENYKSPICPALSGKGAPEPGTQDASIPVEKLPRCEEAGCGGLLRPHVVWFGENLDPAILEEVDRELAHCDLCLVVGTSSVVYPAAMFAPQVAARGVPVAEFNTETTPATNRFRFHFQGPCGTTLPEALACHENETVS
DENV2 CPE rescue: inhibitors of DENV2 cytopathic effect; DENV2-infected cells, cytopathic effect rescue, plate reader; CPE inhibition, % at 9.99 µM; hit rate 1.7% among 350,000; AID 651640; in the data active = CPE inhibition above about 20%, passing the limit was not always enough; inconclusive = no clear call, values can overlap the other calls; tested in BHK-21 cells;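 note: 0% = median of neutral control wells and 100% = median of positive control wells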
Starred values were filed as active, the others as inactive.

For Cc1ccc(S(=O)(=O)n2nc(-c3ccco3)nc2SCc2ccccc2)cc1 the results were C2C12 statin 108.8* and PGC1a acetyl inh 5.1.
Screening C[C@@H]1CCCCO[C@H](CN(C)S(=O)(=O)c2cn(C)cn2)[C@H](C)CN([C@@H](C)CO)C(=O)c2cc(NC(=O)CCCN(C)C)ccc2O1 returned S100A4 inh HTS -36.8, PGC1a acetyl inh 4.9, SIRT5 block -5.0 and DENV2 CPE rescue -9.8.
For C[C@]1(C2CCCC2)Cc2cc(OCC(=O)O)c(Cl)c(Cl)c2C1=O the results were C2C12 statin -6.6, S100A4 inh HTS -2.8, PGC1a acetyl inh 1.9, SIRT5 block 1.3 and DENV2 CPE rescue 2.5.
Screening C[C@@H]1CN([C@H](C)CO)C(=O)Cc2cc(NS(=O)(=O)c3ccccc3)ccc2O[C@@H]1CN(C)Cc1ccc(Oc2ccccc2)cc1 returned C2C12 statin 25.9, S100A4 inh HTS 9.1, PGC1a acetyl inh 2.1, SIRT5 block 11.6 and DENV2 CPE rescue 29.9*.
COc1ccc(S(=O)(=O)Nc2ccc3c(c2)C(=O)N([C@@H](C)CO)C[C@H](C)[C@@H](CN(C)C(=O)Nc2ccc4c(c2)OCO4)OCCCC[C@H](C)O3)cc1 was read as S100A4 inh HTS 3.5, PGC1a acetyl inh -6.4, SIRT5 block -2.1 and DENV2 CPE rescue -5.4.
For COCCN(C[C@@H]1[C@@H](c2ccccc2)[C@H](CO)N1C(C)=O)C(=O)c1ccncc1 the results were C2C12 statin 3.4, S100A4 inh HTS 8.0, PGC1a acetyl inh 4.3, SIRT5 block 0.1 and DENV2 CPE rescue 23.6*.
Screening CN1CCN(C(=O)C[C@H]2C[C@@H]3c4cc(NC(=O)Nc5ccc(C(F)(F)F)cc5)ccc4O[C@@H]3[C@@H](CO)O2)CC1 returned C2C12 statin 1.2, S100A4 inh HTS 14.6, PGC1a acetyl inh -0.1, SIRT5 block 0.3 and DENV2 CPE rescue -7.6.
For CCSC1=N/C(=C\c2ccc3c(c2)OCO3)C(=O)S1 the results were C2C12 statin 97.1* and PGC1a acetyl inh 3.2.
Screening C[C@H](CO)N1C[C@H](C)[C@H](CN(C)C(=O)c2ccc3c(c2)OCO3)Oc2ncc(C#CCN(C)C)cc2C1=O returned C2C12 statin 1.6, S100A4 inh HTS 3.5, PGC1a acetyl inh 5.9, SIRT5 block -3.4 and DENV2 CPE rescue 24.9*.
For COc1ccccc1CN1CCCC(N2CCN(c3ccccc3OC)CC2)C1 (centres undefined) the results were C2C12 statin 7.6, S100A4 inh HTS -8.5, PGC1a acetyl inh 8.8, SIRT5 block 2.5 and DENV2 CPE rescue 29.0*.
COc1cccc(C(=O)Nc2ccc3c(c2)OC[C@@H](C)NC[C@@H](C)[C@H](OC)CN(C)C3=O)c1 was read as C2C12 statin 19.9, S100A4 inh HTS -9.6, PGC1a acetyl inh 2.0, SIRT5 block 1.1 and DENV2 CPE rescue 22.3*.
For COc1ccc(S(=O)(=O)Nc2ccc3c(c2)C(=O)N([C@H](C)CO)C[C@H](C)[C@H](CN(C)S(=O)(=O)c2ccccc2)OCCCC[C@H](C)O3)cc1 the results were S100A4 inh HTS -2.3, PGC1a acetyl inh -9.1, SIRT5 block 17.3* and DENV2 CPE rescue inconclusive.
`Fc1ccc(CN2CCN3CCCC3C2C2CCCCC2)cc1F` (centres undefined) gave C2C12 statin -9.1 and PGC1a acetyl inh -9.0.
Screening C[C@@H]1CN([C@H](C)CO)C(=O)Cc2cc(NS(=O)(=O)c3ccc(F)cc3)ccc2O[C@@H]1CN(C)Cc1ccc(Cl)c(Cl)c1 returned C2C12 statin inconclusive and PGC1a acetyl inh 3.4.
Screening CCOC(=O)C(NC(C)=O)(Nc1ccc(S(=O)(=O)Nc2nccs2)cc1)C(F)(F)F (centres undefined) returned PGC1a acetyl inh -4.5.
`COCC(=O)Nc1ccc2c(c1)OC[C@H](C)N(Cc1cccc(F)c1)C[C@H](C)[C@@H](OC)CN(C)C2=O` gave S100A4 inh HTS -14.9, PGC1a acetyl inh 1.3, SIRT5 block -10.0 and DENV2 CPE rescue 24.7*.
`Cc1cc2cc(CNC(=O)c3ccc(S(=O)(=O)N4CCCCC4)cc3)ccc2n1C` gave C2C12 statin -25.4, S100A4 inh HTS 56.4, PGC1a acetyl inh 7.1, SIRT5 block -0.8 and DENV2 CPE rescue -11.8.
For COCC(=O)N1CC(=O)N2[C@H](CO)[C@H](c3ccc(-c4ccncc4)cc3)[C@@H]2C1 the results were S100A4 inh HTS 19.1, PGC1a acetyl inh -9.0, SIRT5 block -4.5 and DENV2 CPE rescue -9.4.
For C[C@@H]1CCCCO[C@@H](CN(C)C(=O)c2ccncc2)[C@H](C)CN([C@H](C)CO)C(=O)c2cc(NC(=O)Cc3ccccc3)ccc2O1 the results were C2C12 statin 9.4, S100A4 inh HTS 6.1, PGC1a acetyl inh 0.9, SIRT5 block 5.2 and DENV2 CPE rescue 3.0.
For COC(=O)c1cc(COC(=O)c2ccc(OC)c(S(=O)(=O)N3CCCC3)c2)oc1C the results were C2C12 statin 89.7* and PGC1a acetyl inh -38.8.
For CC1CCc2sc3nc(NCc4ccco4)n4ncnc4c3c2C1 (centres undefined) the results were C2C12 statin 16.5 and PGC1a acetyl inh -5.7.
Cc1ccccc1CNC(=O)Cn1ccc2cc(S(=O)(=O)N3CCCCCC3)ccc21 was read as C2C12 statin -20.3, S100A4 inh HTS -2.2, PGC1a acetyl inh -7.1, SIRT5 block 19.5* and DENV2 CPE rescue inconclusive.
`CS(=O)(=O)N1CCN(C(=O)c2cc(-c3ccncc3)nc3ccc(Cl)cc23)CC1` gave C2C12 statin 107.9* and PGC1a acetyl inh 4.9.
Screening Cc1cccc(N2CCN(C(=O)COc3ccc4c(C)cc(=O)oc4c3C)CC2)c1C returned C2C12 statin -17.1, S100A4 inh HTS -2.2, PGC1a acetyl inh -4.9, SIRT5 block 19.2* and DENV2 CPE rescue 1.2.
For CO[C@@H]1CN(C)C(=O)c2ccc(NC(=O)c3nc4ccccc4s3)cc2OC[C@@H](C)N(Cc2cccnc2)C[C@H]1C the results were C2C12 statin -0.4, PGC1a acetyl inh 4.7 and SIRT5 block 102.5*.
Screening CCc1c(-c2ccccc2)ncn1CCc1ccccc1OC returned S100A4 inh HTS 0.8, SIRT5 block 6.9 and DENV2 CPE rescue 2.3.
